Experimental findings from PubChem BioAssay are described below.

By inhibition is commonly meant the drop in the measured response relative to a control, in per cent.

A short description of test [1]: inhibitors of TNFa-induced NFkB p65 translocation, primary screen, imaging, HUVEC, MLSMR starter and 10KST1 sets (AID 438;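 active = inhibition above 20% together with a positive visual image hit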;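 also: compound added about 3h40 before a 20 min TNFalpha stimulation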;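 as to inhibition: signal is the nuclear over cytoplasmic p65 intensity ratio per well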). To be noted: HUVEC TNFa-induced p65 nuclear translocation; cell count: measured here: nuclei count (cytotoxicity indicator), at 2.08 µM; inhibition: at 2 µM, stronger effect = higher value, 0% TNFa-plus-vehicle, 100% no-TNFa wells.
The nature of test [2]: endothelial E-selectin expression blockers – imaging, HUVEC, immunofluorescence, MLSMR starter and 10KST1 sets, primary screen (AID 487;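 active = visually confirmed hit in the image check and inhibition above 20%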;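 as to inhibition: signal is fraction of cell area covered by stained E-selectin grains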;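 as to nuclei count: 100% = median nuclei count of all wells on the same plate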). The following applies: HUVEC TNFalpha-induced E-selectin immunofluorescence imaging, at 2 µM; inhibition: stronger effect = higher value; nuclei count: measured here: cell number, toxicity.
Test [3] is described as follows: Primary imaging screen for DUSP6 inhibitors that restore phospho-Erk in transfected HeLa cells, chemical complementation (AID 609;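 active = compounds giving at least 50% inhibition in the cell-based MKP-3 phosphatase rescue imaging test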;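 as to inhibition: phospho-Erk level distribution per well compared with pooled transfected vehicle control wells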). The following applies: HeLa MKP-3 transfected, phospho-Erk imaging KS statistic, at 10 µM, cells stimulated with TPA for 15 min.
The target in test [4] is Dual specificity protein phosphatase 6 (Homo sapiens) (UniProt Q16828). The description is as above. The following applies: HeLa MKP-3 transfected, phospho-Erk imaging KS statistic; at 10 µM; stronger effect = higher value; cells stimulated with TPA for 15 min.
Test [5] has as its target Voltage-gated potassium channel subunit beta-2 (Rattus norvegicus) (UniProt P62483). In words: inhibitors of rat Kvbeta2 reductase activity – biochemical, NADPH fluorescence, primary screen (AID 622;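 active = fluorescence slope higher than the sample average by over 3 SD, cut at about -0.22 in these data, passing the limit was not always enough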;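 also: slope of raw intensity against log time taken from 70 to 1610 s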). The following applies: recombinant KvBeta, 4-cyanobenzaldehyde reduction, at 10 µM, stronger effect = higher value.
The target is the same in test [6]. In words: enhancers of rat Kvbeta2 NADPH turnover – biochemical, NADPH fluorescence, primary screen (AID 623;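 active = NADPH fluorescence slope more negative than the mean of all samples by about 3 SD, 99.7% confidence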;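 also: fluorescence intensity change per second fitted from 20 to 320 s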). The following applies: Recombinant KvBeta, NADPH fluorescence decrease slope, 10 min; at 10 µM; stronger effect = lower value.
Test [7] deals with Alpha-2C adrenergic receptor (Homo sapiens) (UniProt P18825). In words: compounds altering alpha2C-coupled GIRK flux – cell-based, HEK293 alpha2C/GIRK1/2, thallium flux, primary screen (AID 624;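 active = fluorescence slope after compound addition differing from the mean of all screened samples at 99.7% confidence, in either direction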;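 also: slope of fluorescence ratio to pre-addition baseline per second over 15 to 24 s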). To be noted: thallium flux BTC fluorescence, at 10 µM, actives lie on both sides.
The nature of test [8]: inhibitors of larval lipid processing in zebrafish, primary screen, whole organism, PED6 fluorescence, gall bladder and intestine (AID 686;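 active = a full or partial loss of lipid-probe fluorescence in the fish gall bladder, intestine or both, judged by eye; inactive = no fluorescence loss, or compound toxic to the fish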;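 also: larvae 5 to 7 days old with five fish per well; signal comes from phospholipase A2 cleavage of quenched PED6 carried via bile; overnight exposure to compound and PED6 before scoring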). The following applies: Zebrafish larvae PED6 lipid processing, fluorescence scoring; screened at 20 µM (by protocol). Put shortly:
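system = live zebrafish larvae aged 5-7 days, whole organism | probe or stimulus = ingested quenched lipid PED6 at 100 nM | doses = 20 µM single dose | timing = overnight exposure | detection = fluorescence microscopy with visual scoring of gall bladder and intestine | read-out = visual per-well fluorescence inhibition score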

Test [9] can be described thus: loss of swimming-algae plug formation – whole organism, Chlamydomonas reinhardtii, WT vs cilia-less mutant, absorbance, 96-well, primary screen (AID 463189).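 Also: 0% = wild type cc124 cells in DMSO and 100% = ciliumless bld1 mutant cells.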 To be noted: Chlamydomonas reinhardtii gravitaxis, OD600 absorbance, 2 days; at 10 µM; stronger effect = higher value.
Where [10] appears, read: measured here: cell density z-score.
[11] abbreviates: measured here: nuclear c-Myc green intensity z-score.
The mark [12] stands for this setting: measured here: nuclear pErk red intensity z-score, stronger effect = higher value.

The source made the active and inactive calls.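 The calls were made as follows, unless noted: active = inhibition at or above 50% relative to wild type and mutant plate controls; inactive = inhibition below 50%.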

Sequence of Voltage-gated potassium channel subunit beta-2 (Rattus norvegicus) (P62483 whole entry, looked up): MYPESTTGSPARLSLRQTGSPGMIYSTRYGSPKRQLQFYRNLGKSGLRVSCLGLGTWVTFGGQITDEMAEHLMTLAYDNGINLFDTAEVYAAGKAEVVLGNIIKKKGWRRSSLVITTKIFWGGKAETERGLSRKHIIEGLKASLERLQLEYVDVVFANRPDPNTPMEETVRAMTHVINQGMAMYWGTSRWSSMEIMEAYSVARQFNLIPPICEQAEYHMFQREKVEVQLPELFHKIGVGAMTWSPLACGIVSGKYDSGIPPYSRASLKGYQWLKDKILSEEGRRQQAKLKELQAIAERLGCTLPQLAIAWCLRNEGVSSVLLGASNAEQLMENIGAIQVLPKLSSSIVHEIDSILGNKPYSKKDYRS
Sequence of Dual specificity protein phosphatase 6 (Homo sapiens) (Q16828 whole entry, looked up): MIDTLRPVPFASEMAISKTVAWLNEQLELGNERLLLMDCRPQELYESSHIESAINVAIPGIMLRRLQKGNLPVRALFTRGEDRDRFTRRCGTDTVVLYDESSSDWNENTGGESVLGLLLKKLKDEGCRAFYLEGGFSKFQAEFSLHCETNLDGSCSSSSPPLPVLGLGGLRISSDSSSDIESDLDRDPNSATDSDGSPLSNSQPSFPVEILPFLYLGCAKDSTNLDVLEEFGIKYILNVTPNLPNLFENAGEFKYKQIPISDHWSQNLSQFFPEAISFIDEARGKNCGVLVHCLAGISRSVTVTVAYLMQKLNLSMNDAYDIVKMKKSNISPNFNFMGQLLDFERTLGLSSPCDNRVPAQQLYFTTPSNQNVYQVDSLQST
Sequence of Alpha-2C adrenergic receptor (Homo sapiens) (P18825 whole entry, looked up): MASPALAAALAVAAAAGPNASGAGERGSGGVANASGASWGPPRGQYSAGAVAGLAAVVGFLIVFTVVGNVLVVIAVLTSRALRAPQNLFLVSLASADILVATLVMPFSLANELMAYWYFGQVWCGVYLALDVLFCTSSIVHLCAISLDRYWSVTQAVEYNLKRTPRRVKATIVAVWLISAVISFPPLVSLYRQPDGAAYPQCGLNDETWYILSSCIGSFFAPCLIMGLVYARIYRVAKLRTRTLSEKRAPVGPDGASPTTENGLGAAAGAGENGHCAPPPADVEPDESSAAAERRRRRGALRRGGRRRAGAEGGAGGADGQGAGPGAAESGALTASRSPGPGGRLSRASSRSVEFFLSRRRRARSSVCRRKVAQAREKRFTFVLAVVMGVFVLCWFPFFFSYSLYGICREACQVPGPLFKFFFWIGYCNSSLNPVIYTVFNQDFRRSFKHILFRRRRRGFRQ

For the compound `CC(C)C1=C2OC(N)=C(C#N)C(C#N)=C2C(C)CC1` (centres undefined), in test [1], the cell count was 361. In addition, the inhibition in test [1] was -6.8% (inactive); in test [2], -144% (inactive); in test [4] it was 7.48% (inactive); in test [9] it was 13% (inactive). In [2], this compound showed a nuclei count of 150%. In addition, the results for the z-score in test [3] (setting [10]), in test [3] (setting [11]) and in test [3] (setting [12]) were 0.333, 0.379 and 0.759, respectively. Also, in test [5], the fluorescence slope was -0.391 (inactive). Moreover, the NADPH fluorescence slope in test [6] is -3.9e-05 (inactive). Moreover, the slope in test [7] is 0.0063 (inactive). Moreover, the compound was classed as inactive in test [8].

Regarding `CC(C)OC(=O)CC1=NC(=O)CS1`, the cell count in test [1] was determined as 693. Also, the inhibition in test [1] is -4% (inactive); in [2] it was -27.6% (inactive); in test [4] it was -0.624% (inactive); in test [9], -2.62% (inactive). Besides, the nuclei count in test [2] was found to be 175%. In addition, the results for the z-score in test [3] (setting [10]), in [3] (setting [11]) and in test [3] (setting [12]) were -0.0687, -1.07 and 0.103, respectively. Moreover, in [5], the fluorescence slope is -0.423 (inactive). The NADPH fluorescence slope in test [6] was -4.2e-05 (inactive). For the same compound, the slope in test [7] was 0.00582 (inactive). In [8], the result was inactive.

Consider `C=CCn1c(-c2ccccc2)n[nH]c1=S`, for which the cell count in test [1] is 492. The inhibition in [1] is -1.5% (inactive); in test [2], 71% (active); in [4] it was 4.25% (inactive); in test [9] it was 5.46% (inactive). The same compound came in with a nuclei count in test [2] of 124%. Also, the z-score is -1.14 in [3] (setting [10]), 2.62 in test [3] (setting [11]) and -0.366 in test [3] (setting [12]). For the same compound, the fluorescence slope in test [5] is -0.512 (inactive). The NADPH fluorescence slope in [6] is -0.000177 (inactive). Moreover, in test [7], the slope was 0.00512 (inactive). Further, the result in test [8] was inactive.

For the compound `CCC1(C)Cc2c(sc3c2c(=O)n(C)c2nnc(SCc4ccc5c(c4)OCO5)n32)CO1` (centres undefined), the cell count in [1] was 497. The inhibition in [1] is -11% (inactive); in [2], 34% (inactive); in test [4], 22.3% (inactive); in test [9], 46.1% (inactive). In test [2], this compound returned a nuclei count of 98.6%. Also, the z-score was 1.16 in test [3] (setting [10]), 0.737 in [3] (setting [11]) and -1.44 in [3] (setting [12]). The fluorescence slope in [5] was -0.418 (inactive). For the same compound, the NADPH fluorescence slope in test [6] is 9.4e-07 (inactive). In test [7], the slope is 0.00552 (inactive). The result in test [8] was inactive.

As to `CN(C)CC(O)COc1cccc(OCC(O)CN(C)C)c1` (centres undefined), in [1], the cell count was determined as 433. In addition, the inhibition in test [1] was -6.5% (inactive); in [2], -137% (inactive); in test [4], -7.28% (inactive); in [9], -5.71% (inactive). The compound further registered a nuclei count in test [2] of 155%. For the same compound, the z-score in test [3] (setting [10]) is -1.38; in test [3] (setting [11]), -0.215; in [3] (setting [12]) it was 0.992. Further, in [5], the fluorescence slope is -0.4 (inactive). In addition, the NADPH fluorescence slope in test [6] was -4.2e-05 (inactive). Moreover, in [7], the slope was 0.00531 (inactive). Further, the compound was classed as inactive in test [8].

For the compound `CCCCCNC(=O)c1c(N)n(/N=C/c2ccco2)c2nc3ccccc3nc12`, the cell count in [1] stood at 351. Besides, the inhibition in [1] is -5.8% (inactive); in test [2], -71.9% (inactive); in test [4], 17.4% (inactive); in test [9] it was 14.7% (inactive). Further, the nuclei count in [2] stood at 147%. Besides, the z-score in test [3] (setting [10]) is 1.49; in test [3] (setting [11]), -0.91; in test [3] (setting [12]), -0.977. Further, in test [5], the fluorescence slope was -0.416 (inactive). Further, the NADPH fluorescence slope in [6] was -0.000149 (inactive). Further, the slope in [7] is 0.00624 (inactive). The compound was called inactive in [8].

On to `COc1nc(NS(=O)(=O)c2ccc(C)cc2)nc(C)c1Cl`, for which the cell count in test [1] turned out to be 718. For the same compound, the inhibition was 3.9% (inactive) in test [1], -62.9% (inactive) in test [2], 1.48% (inactive) in test [4] and -6.39% (inactive) in [9]. The compound also yielded a nuclei count in [2] of 170%. The values for the z-score in test [3] (setting [10]), in test [3] (setting [11]) and in test [3] (setting [12]) were -1.13, 1.46 and -0.341, respectively. For the same compound, in [5], the fluorescence slope is -0.346 (inactive). Besides, the NADPH fluorescence slope in test [6] is -3.1e-05 (inactive). In test [7], the slope is 0.00526 (inactive). For the same compound, the call in test [8] was inactive.

Turning to `O=C(CCC1CCCC1)N1CCC(N2CCN(c3ccccc3)CC2)CC1`, the cell count in test [1] turned out to be 411. Moreover, the inhibition in [1] was -9.4% (inactive); in test [2], -188% (inactive); in test [4] it was 9.39% (inactive); in test [9], 62.1% (active). Also, the nuclei count in [2] came out at 140%. For the same compound, the z-score is 0.947 in test [3] (setting [10]), 0.889 in test [3] (setting [11]) and -0.837 in test [3] (setting [12]). For the same compound, the fluorescence slope in test [5] is -0.446 (inactive). Further, the NADPH fluorescence slope in test [6] is 4.6e-06 (inactive). The slope in test [7] is 0.00549 (inactive). Moreover, the call in test [8] was inactive.

As for `COc1ccc(/C(O)=C2\C(=O)C(=O)N(CCN3CCOCC3)C2c2ccccc2OC)cc1` (centres undefined), the cell count in [1] amounted to 562. The inhibition in [1] was -10.5% (inactive); in test [2], -38.1% (inactive); in [4], -7.86% (inactive); in [9], -2.72% (inactive). Besides, in test [2], the nuclei count came to 164%. The z-score in test [3] (setting [10]) is 1.03; in test [3] (setting [11]), -1.74; in test [3] (setting [12]) it was 0.476. For the same compound, the fluorescence slope in [5] is -0.486 (inactive). Also, the NADPH fluorescence slope in [6] was -2.2e-05 (inactive). Further, in [7], the slope was 0.00695 (inactive). In addition, the call in test [8] was inactive.

Consider `COc1ccc(N2C(=O)CN=C2Nc2nc(C)cc(C)n2)cc1`, for which the cell count in test [1] is 570. For the same compound, the inhibition in [1] is -16.6% (inactive); in [2] it was -179% (inactive); in [4], 1.98% (inactive); in [9], 0.296% (inactive). This compound returned a nuclei count in test [2] of 144%. Moreover, the z-score was 1.15 in [3] (setting [10]), -0.727 in test [3] (setting [11]) and 0.0405 in test [3] (setting [12]). In test [5], the fluorescence slope was -0.509 (inactive). Besides, the NADPH fluorescence slope in test [6] was -6.2e-05 (inactive). The slope in test [7] is 0.00444 (inactive). In addition, the compound was called inactive in [8].

Turning to `CCOC(=O)c1sc2c(c1C)c(=O)c(C(=O)OCC)cn2CC`, the cell count in [1] amounted to 584. Further, the inhibition is -4.2% (inactive) in test [1], -79% (inactive) in test [2], 7.01% (inactive) in test [4] and -0.239% (inactive) in [9]. Besides, in test [2], the nuclei count was 156%. Also, the z-score is -0.851 in [3] (setting [10]), -0.225 in [3] (setting [11]) and 0.403 in [3] (setting [12]). Besides, in [5], the fluorescence slope was -0.376 (inactive). The NADPH fluorescence slope in [6] is 4.1e-06 (inactive). The slope in [7] is 0.00559 (inactive). Further, in test [8], the outcome was inactive.

Regarding `CCOC(=O)c1[nH]c2ccc(OC)cc2c1NC(=O)CCN1CCN(Cc2ccccc2)CC1`, the cell count in [1] was determined as 541. Also, the inhibition in [1] is -11.2% (inactive); in test [2], -92.4% (inactive); in [4] it was 1.12% (inactive); in [9], 16.3% (inactive). Further, the nuclei count in test [2] came out at 165%. Also, the z-score in [3] (setting [10]) was 1.87; in test [3] (setting [11]), 1.32; in test [3] (setting [12]), -0.24. For the same compound, the fluorescence slope in test [5] was -0.173 (inactive). The NADPH fluorescence slope in [6] was -2.9e-05 (inactive). The slope in test [7] is 0.00459 (inactive). Also, the outcome in test [8] was inactive.

Regarding `COc1cc2c(C(=O)N3CCN(c4ccccc4)CC3)c(C)oc2cc1Br`, in test [1], the cell count is 539. Besides, the inhibition in test [1] is -0.9% (inactive); in test [2], -65.1% (inactive); in test [4], 10.5% (inactive); in [9], 1.23% (inactive). Moreover, in test [2], the nuclei count turned out to be 139%. In addition, the figures for the z-score in test [3] (setting [10]), in test [3] (setting [11]) and in [3] (setting [12]) were 1.72, -0.592 and -0.944, respectively. Besides, in test [5], the fluorescence slope is -0.532 (inactive). Moreover, the NADPH fluorescence slope in test [6] is -2.7e-05 (inactive). Besides, the slope in [7] was 0.00643 (inactive). Besides, in test [8], the outcome was inactive.
